# Out of some 220,000 compounds screened, about 560 (0.25%) were called active. Shown is part of a subset that was picked to be rich in actives. Values without a mark were called inactive.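 How the source made its calls: active means inhibition at or above 40%; inactive means inhibition below 40%.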
# Target: Prothrombin (Homo sapiens) (UniProt P00734)
# Assay: human alpha-thrombin inhibitors, primary screen, counter-screen for coagulation protease inhibitor project, biochemical, 1536-well, fluorogenic AMC substrate (AID 1046);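 further: 0% = enzyme with no compound and 100% = wells without enzyme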
# Settings: Boc-VPR-AMC fluorogenic substrate cleavage, at 5 µM, active compounds read high
# In short: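 Assay system: human alpha-thrombin enzyme. Reagent: Boc-VPR-AMC substrate, 15 µM final. Compound dosing: one concentration per compound, 5 µM, with 0.2% DMSO. Incubation: room-temperature reaction. Technique: AMC fluorescence, 355/460 nm. Measure: % inhibition relative to enzyme controls and enzyme-free blanks.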
row,SMILES,inhibition
1,CC(=O)NC(NC(=S)Nc1c(C)n(C)n(-c2ccccc2)c1=O)C(Cl)(Cl)Cl (configuration not stated),-5.85%
2,COc1cc(NC(=O)c2ccc(CNc3c(N4CCCC4)c(=O)c3=O)cc2)cc(OC)c1OC,3.4%
3,CCN(CC)CCC(c1ccc2c(c1)OCO2)c1c(OC)cc(OC)c2c(-c3ccccc3)cc(=O)oc12 (configuration not stated),-12.8%
4,COC(=O)c1cccc(NC(=O)CN2CCC(NC(=O)c3cc(OC)c(OC)c(OC)c3)CC2)c1,-1.04%
5,N/C(=N\OS(=O)(=O)c1cccc([N+](=O)[O-])c1)c1ccncc1,-6.25%
6,CCn1c(=O)c2cc(C(=O)Nc3cccc(C(C)=O)c3)sc2c2ccccc21,-4.44%
7,O=C(NNC(=S)Nc1ccc(F)cc1)[C@H]1C[C@@H]1c1ccccc1,-10.3%
8,CC(=O)OCCOCn1cnn2c(=O)c(Br)c(C)nc12,0.26%
9,O=c1[nH]n(-c2ccc([N+](=O)[O-])cc2)c(=O)c2ccccc12,-6.59%
10,COCC1CCCN(Cc2cn[nH]c2-c2cc3ccccc3o2)C1 (configuration not stated),-10.5%
11,C=CCN(C(=O)Nc1ccc2oc(C)nc2c1)c1ccccc1,-2.2%
12,COc1ccc(N2CCN(C(=O)CNC(=O)c3ccc(C(C)(C)C)cc3)CC2)cc1,12.8%
13,COc1ccc(C/C(C)=N/NC(=O)c2cc(C)oc2C)cc1,0.98%
14,CS(=O)(=O)n1nc(-c2ccccc2)nc1NCc1ccco1,-2.92%
15,Cc1ccc(SC(C)C(=O)NCc2ccc(F)cc2)cc1 (configuration not stated),-10%
16,CCc1nnc(NC(=O)CCC(=O)NCc2ccccc2OC)s1,2.56%
17,O=C(c1ccccc1Cl)N(Cc1ccccc1F)N1C(=O)CCCC1=O,-0.77%
18,CN(c1ccc(OCC(=O)OCC(=O)Nc2cccc([N+](=O)[O-])c2)cc1)S(=O)(=O)c1ccc(F)cc1,2.69%
19,CCNC(=S)NNC(=O)C1CCN(Cc2ccccc2)CC1,-3.23%
20,Cc1ccc(C)c(NC(=O)C2Cc3ccccc3CN2C(=O)OCc2ccccc2)c1 (configuration not stated),104% (active)
21,COc1ccc(-c2nn(C)c(=O)c3ccccc23)cc1CNC(=O)C1CCCCC1,70.8% (active)
22,CN1CCN(c2ncc3c(n2)CC(c2ccccc2F)CC3=O)CC1 (configuration not stated),-5.02%
23,CCc1ccccc1NC(=O)CN(C)S(=O)(=O)c1ccc2c(c1)c(=O)n(C)c(=O)n2C,-7.84%
24,Cn1c(=O)c(=O)n(C)c2cc(S(=O)(=O)NCCN3CCN(c4ccccc4F)CC3)ccc21,-4.5%
25,NS(=O)(=O)c1ccc(CCNC(=O)CCCn2c(SCC(=O)N3CCCC3)nc3ccsc3c2=O)cc1,-6.72%

row,SMILES,inhibition
1,CN(Cc1ccccn1)Cc1nc(-c2ccc(Cl)cc2)no1,57.7% (active)
2,CCCCNS(=O)(=O)c1ccc2nc(SCC(=O)Nc3cc(C)cc(C)c3)[nH]c2c1,-6.37%
3,CCn1ncc(CNC(=O)C2(C)CC2(Br)Br)c1C (configuration not stated),-5.28%
4,Cc1nc2cc(NC(=O)Nc3cccc(F)c3)ccc2n1C,13.7%
5,Cc1ccc(C(=O)Nc2sc(Cc3ccc4c(c3)OCO4)c(C)c2C(N)=O)cc1,2.74%
6,CCOC(=O)C1(C)NC(c2ccco2)C2C(=O)N(c3ccccc3)C(=O)C21 (configuration not stated),-2.99%
7,O=C(c1cccc(S(=O)(=O)N2CCCC2)c1)N(Cc1ccco1)C1CCS(=O)(=O)C1 (configuration not stated),-1.64%
8,CCN(CC)C(=O)CC1(c2ccccc2OC)CCOC(C(C)C)C1 (configuration not stated),-1.89%
9,CC(C)Cc1ccc(C(C)C(=N)N)cc1 (configuration not stated),-0.2%
10,CN(C)c1cc(-c2ccc(F)cc2)oc(=O)c1Cl,-0.75%
11,CCS(=O)(=O)N1Cc2ccccc2CC1C(=O)Nc1nc2ccc(F)cc2s1 (configuration not stated),-4.77%
12,OC1CSc2nc3ccccc3n2C1 (configuration not stated),0.85%
13,Cc1cc(C)cc(N(CC(=O)Nc2c(C)n(C)n(-c3ccccc3)c2=O)S(C)(=O)=O)c1,4.95%
14,Cc1nnc(N/N=C/c2cccs2)[nH]c1=O,-0.86%
15,C/C(=N/NC(=O)c1ccc(NC(=O)c2ccc(F)cc2)cc1)c1ccccc1,3.8%
16,CCOc1cc(NC(=S)NCCCN(C)C)c(OCC)cc1NC(=O)C1CC1,-9.76%
17,O=C(Nn1cnnc1)c1ccc([N+](=O)[O-])cc1,-7.16%
18,CSc1nc(-c2ccco2)nn1C(=O)c1ccccc1Cl,0.04%
19,CN1CCN(CCC(=O)N/N=C/C=C2\N(C)c3ccccc3C2(C)C)CC1,-4.81%
20,CC(C)CC(CC(C)C)=NNC(=O)c1ccc(CSc2nncn2C)cc1,6.95%
21,C=CCN(C(=O)Nc1ccc2c(c1)nc(C)n2C)c1ccccc1,43.6% (active)
22,CCc1nnc(NC(=O)CCN(c2ccc(C)cc2)S(=O)(=O)c2ccccc2)s1,47.5% (active)
23,Cc1c([N+](=O)[O-])c(N)nn1C,5.35%
24,Cc1cc(C(=O)COc2ccccc2[N+](=O)[O-])c(C)n1-c1cccc(S(=O)(=O)N2CCOCC2)c1,5.89%
25,Cc1ccc(C)c2[nH]c(=O)c(CN(Cc3cccnc3)C(=S)NCc3ccco3)cc12,-27%

row,SMILES,inhibition
1,COc1ccccc1NC(=O)c1cc(Cl)nnc1Cl,-8.6%
2,CCOC(=O)CSC1=N/C(=C/c2ccc(-n3cncn3)cc2)C(=O)N1C(C)=O,86.8% (active)
3,Cc1nc(SCC(=O)N2CCc3ccccc3C2)c2c(C)c(C)sc2n1,103% (active)
4,COCCOC(=O)c1c(C)oc2cc(Br)c(OCC(N)=O)cc12,-6.6%
5,O=C(CSc1cccc[n+]1[O-])c1ccc(Cl)cc1,-1.76%
6,ClC1(Cl)CC1CSc1ncn[nH]1 (configuration not stated),102% (active)
7,COc1ccc(NC(=O)C2=C(C)NC(=O)NC2c2ccccc2[N+](=O)[O-])cc1 (configuration not stated),-0.08%
8,CC(C)(C)C1CCC(OC(=O)CCC(=O)Nc2ccccc2)CC1 (configuration not stated),-0.51%
9,O=C(Cc1ccccc1)n1nc(-c2ccccc2)nc1NCc1ccco1,75.1% (active)
10,COc1cccc(NC(=O)C2CCCN2C(=O)OCc2ccccc2)c1 (configuration not stated),-12.3%
11,CCN1CCN(C(=O)/C=C\C(=O)O)CC1,-0.06%
12,COC(=O)Cn1cc(C(=O)c2cccs2)c2ccccc21,47% (active)
13,CCc1nnc(NC(=O)CCC(=O)O)s1,8.11%
14,Cc1ccc(NC(=O)c2ccn(C(=O)Nc3ccccc3)n2)c(C)c1,1.51%
15,COC(=O)C(NS(=O)(=O)c1ccc(F)cc1)c1ccccc1 (configuration not stated),5.5%
16,Cc1ccc(S(=O)(=O)/N=C(\CN2CCOCC2)N2CCOCC2)cc1,-16.3%
17,O=C(CC1C(=O)NCCN1Cc1ccc(-c2ccccc2)cc1)NCC1CCOCC1 (configuration not stated),-6.7%
18,CC/C=C/C(=O)N1CC2(CC(c3cccc(NC(=O)CC)c3)=NO2)C[C@H]1C(N)=O (some centres not stated),-2.66%
19,Cc1ccc(NC(=O)C2CCCN(S(=O)(=O)c3c(C)noc3C)C2)c(C)c1 (configuration not stated),-4.66%
20,CC(C)N1C(=O)N(c2ccccc2)C(C)(O)CC1(C)C (configuration not stated),-4.92%
21,Cc1c(C(=O)O)nnn1-c1nonc1N,2.29%
22,COc1ccccc1C(=O)n1nc(-c2ccccc2)nc1N,19.2%
23,COc1ccc(S(=O)(=O)N2CCC(C(=O)OCC(=O)c3ccccc3)CC2)cc1[N+](=O)[O-],0.56%
24,Cc1ccc(C)c(NC(=O)C2CCCN2C(=O)OC(C)(C)C)c1 (configuration not stated),1.35%
25,N#Cc1c(C(F)(F)F)cc(-c2cccs2)nc1N1CCCCC1,-5.35%

row,SMILES,inhibition
1,COc1c(C)cc(C(=O)C2CCCN(S(=O)(=O)c3c(C)noc3C)C2)cc1C (configuration not stated),41.9% (active)
2,CCOC(=O)CSc1nc(C)cc2c1C(=O)OC2,-3.04%
3,Cc1ccc(C)n1NC(=O)c1ccc([N+](=O)[O-])cc1,-0.02%
4,CCn1c(-c2cccnc2Cl)nc2cc(C)c(C)cc21,0.78%
5,Cc1ccc(OCCOCCOc2ccc(Br)cc2/C=N\NC(=O)c2ccncc2)cc1,-13.6%
6,Cc1ccc(NNC(=O)c2cccs2)cc1Cl,0.15%
7,O=C(c1ccc(N2CCOCC2)c([N+](=O)[O-])c1)N1CCN(S(=O)(=O)c2cccs2)CC1,-1.14%
8,CC1=NCCN1S(=O)(=O)c1cccc([N+](=O)[O-])c1,2.02%
9,CSc1c(SCc2ccccc2)cnn(Cc2ccccc2)c1=O,0.48%
10,O=C(Nc1ccccc1)Nc1nnc(COc2ccccc2F)s1,-0.32%
11,CSCC[C@H](NC(=O)NC1CCCC1)C(=O)O,-3.12%
12,CC1(C)Cc2cccc(OCC(=O)N3CCN(c4ccc([N+](=O)[O-])cc4)CC3)c2O1,-1.43%
13,Cc1cc(=O)[nH]c(S)c1C#N,-5%
14,Cc1ccc(S(=O)(=O)CC(=O)Nc2c(C)n(C)n(-c3ccccc3)c2=O)cc1,46.1% (active)
15,O=C(c1[nH]ncc1-c1ccc(Cl)cc1)C1CO1 (configuration not stated),-4.22%
16,CCN1CCN(c2nc(Nc3cc(OC)ccc3OC)nc(Nc3cc(OC)ccc3OC)n2)CC1,-2.15%
17,CC(=O)NNC(=O)c1csc(Cc2c(Cl)sc3ccc(Cl)cc23)n1,-1.7%
18,O=C(NC1CCN(Cc2ccccc2)CC1)c1cc(Br)c(Br)[nH]1,1.26%
19,Cc1ccc(SCc2c(C(=O)N/N=C/C3CC=CCC3)nnn2-c2nonc2N)cc1 (configuration not stated),-0.65%
20,CCN(C(=O)CSc1nnc2ccccn12)C1CCS(=O)(=O)C1 (configuration not stated),2.43%
21,Cc1ccc(S(=O)(=O)/N=C(/NC(=S)Nc2c(C)n(C)n(-c3ccccc3)c2=O)c2ccccc2)cc1,3.47%
22,CC(C)S(=O)(=O)c1csc(NC(=O)Nc2ccc(Cl)cc2)c1Cl,3.02%
